Screens (PubChem)
Most compounds without a hit are left out; they make up all but 4.6% or so of the library.
OX1R antag-1: antagonists of human orexin 1 receptor (OX1R) | Orexin/Hypocretin receptor type 1 (Homo sapiens), O43613 | OX1R-expressing cells, FRET antagonist read-out | inhibition, % at 6.6 µM | 330,000 tested, 1.8% active | AID 485270, 2010; in the data active means inhibition mostly above about 38%, no sharp cut-off; inactive means mostly below about 40%
Target sequence (O43613 whole entry, looked up): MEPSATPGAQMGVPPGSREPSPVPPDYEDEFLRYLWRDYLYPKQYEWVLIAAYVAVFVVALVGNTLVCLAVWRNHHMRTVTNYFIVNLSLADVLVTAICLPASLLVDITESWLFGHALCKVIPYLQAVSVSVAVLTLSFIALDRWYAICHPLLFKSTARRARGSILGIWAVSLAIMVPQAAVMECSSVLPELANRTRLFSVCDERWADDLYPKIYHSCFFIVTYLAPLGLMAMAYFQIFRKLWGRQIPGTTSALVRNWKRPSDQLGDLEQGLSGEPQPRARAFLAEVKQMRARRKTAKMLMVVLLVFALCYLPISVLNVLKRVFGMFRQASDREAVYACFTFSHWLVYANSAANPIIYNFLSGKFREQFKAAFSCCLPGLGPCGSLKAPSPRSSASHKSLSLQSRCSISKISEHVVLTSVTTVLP
OX1R antag-2: OX1R (HCRTR1) antagonists, primary screen, fluorescence, CHO/OX1R cells, Fluo-8 calcium, orexin A. Fluo-8 calcium fluorescence. inhibition, % at 5 µM. 330,000 tested, 0.43% active. AID 434989, 2010;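 active means inhibition above its plate's threshold, mean inhibition of all tested compounds on the plate plus 3 SD, cut at about 37% in these data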
TAAR1 agonist: human TAAR1 agonists, primary screen, Fluo-8 calcium fluorescence, CHO RD-HGA16 cells; Trace amine-associated receptor 1 (Homo sapiens), Q96RJ0; vehicle wells 0%, saturating PEA agonist 100%; activation, % at 3 µM; 360,000 tested, 0.99% active; AID 624467, 2012;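 active means activation above the mean activation of all test compounds in the run plus 3 SD, cut at about 38% in these data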
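System: CHO RD-HGA16 cells carrying human TAAR1 plus Gα16; Incubation: 17-24 h seeding, 75 min 37 °C dye, 30 min RT; Measured by: Fluo-8 fluorescence, 5 s baseline then 140 s kinetic read; Control set: DMSO and PEA EC100; Replication: single well for each compound.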
GPR7 antagonist: GPR7 receptor antagonists, primary screen, cell-based, fluorescence, single concentration; Neuropeptides B/W receptor type 1 (Homo sapiens), P48145; GPR7-expressing cells, fluorescence antagonist assay; inhibition, % at 4.4 µM; 290,000 tested, 1.1% active; in the data active means inhibition above about 16%, passing the limit was not always enough;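 further: cells stimulated with the agonist NPW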
Target sequence (P48145 whole entry, looked up): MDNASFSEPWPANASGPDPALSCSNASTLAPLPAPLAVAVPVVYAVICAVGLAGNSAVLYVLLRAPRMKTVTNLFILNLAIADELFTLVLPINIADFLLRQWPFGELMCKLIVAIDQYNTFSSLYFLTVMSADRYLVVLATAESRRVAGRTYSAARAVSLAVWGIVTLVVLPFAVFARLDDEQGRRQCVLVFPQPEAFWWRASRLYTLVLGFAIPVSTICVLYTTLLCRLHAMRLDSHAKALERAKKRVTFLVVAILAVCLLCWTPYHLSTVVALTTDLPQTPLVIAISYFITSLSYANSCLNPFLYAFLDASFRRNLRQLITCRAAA
CHO parental Ca: ATP-evoked calcium signal inhibitors, parental CHO, primary screen, counter-screen for OX1R antagonist project, cell-based, fluorescence, Fluo-8 calcium dye; parental CHO-K1, ATP-induced calcium, Fluo-8 fluorescence; inhibition, % at 5.6 µM; 330,000 tested, 0.63% active; AID 463079, 2010;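 active means inhibition above that plate's mean sample inhibition plus 3 SD, cut at about 26% in these data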
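Test system: untransfected parental CHO cell line. Compound: one dose, 5.6 µM nominal. Detection: intracellular calcium via Fluo-8 no-wash fluorescent dye. Measure: % inhibition. Benchmarks: ATP-challenged DMSO wells low, unchallenged DMSO wells high.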
TAAR1 antag: human TAAR1 antagonists, primary screen, Fluo-8 calcium fluorescence, CHO RD-HGA16 cells; antagonist; inhibition, % at 3 µM; 360,000 tested, 1.5% active; AID 624466, 2012;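 active means inhibition above a per-plate cutoff, the mean inhibition of test compounds on that plate plus 3 SD, cut at about 49% in these data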
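System: RD-HGA16 CHO cells with stable hTAAR1 and Gα16 | Probe or stimulus: EC80 β-phenethylamine stimulus | Dosing: 3 µM, single point | Times: Dye loading 75 min at 37 °C, then 30 min room temperature | Measured by: Fluo-8 calcium-sensitive fluorescence | Read-out basis: % inhibition of agonist calcium response | Replicates: n of 1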
TAAR1 ag confirm: human TAAR1 agonists, retest of hits, confirmation, Fluo-8 calcium fluorescence, CHO RD-HGA16 cells; shares compounds with TAAR1 agonist; scaled: DMSO 0%, maximal phenethylamine 100%; activation, % at 3 µM; 2,400 tested, 82% active; AID 651783, 2012;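 active means activation above a cutoff set at the run's mean compound activation plus 3 SD, cut at about 39% in these data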
Ga16 nonsel ag: nonselective calcium mobilization agonists, CHO-Ga16 cells, counter-screen for hTAAR1 agonist project, cell-based, fluorescence, CHO-Ga16 parental line. activation, % at 3 µM. Fluo-8 calcium fluorescence; normalized to maximal ATP response, DMSO zero. 2,400 tested, 50% active. shares compounds with TAAR1 agonist;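 active means activation above the run cutoff, the mean activation over all tested wells plus 3 SD, cut at about 12% in these data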
TAAR1 desensitize: TAAR1 desensitization by agonist hits, confirmation, counter-screen for TAAR1 agonist project, cell-based, fluorescence, tachyphylaxis; CHO RD-HGA16 hTAAR1, Fluo-8 calcium, beta-PEA response inhibition; shares compounds with TAAR1 agonist; AID 651951, 2012; 2,400 tested, 46% active; inhibition, % at 3 µM;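 active means inhibition above the run cutoff, the mean inhibition of all test compounds plus 3 SD, cut at about 49% in these data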;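 further: beta-PEA stimulus applied at its EC80; loss of beta-PEA calcium signal after compound pretreatment read as receptor desensitization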
Ga16 nonsel ant: inhibition of ATP-evoked calcium response in CHO-Ga16 cells, counter-screen for TAAR1 agonist project, cell-based, fluorescence. CHO-Ga16 ATP-induced calcium, Fluo-8 fluorescence. shares compounds with TAAR1 agonist. inhibition, % at 3 µM. 2,400 tested, 39% active. AID 651952, 2012;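 active means inhibition above the plate's mean compound inhibition plus 3 SD, computed per plate, cut at about 22% in these data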
Large screens that a line does not name were inactive (follow-up assays come after a bar, where shown).

CNS(=O)(=O)c1cccc(C(=O)OCC(=O)c2ccc[nH]2)c1	none (no result: GPR7 antagonist)
N#Cc1ccccc1COC(=O)CCN=C1NS(=O)(=O)c2ccccc21	none (no result: GPR7 antagonist)
COc1ccc(NC(=O)Cn2nnc(-c3ccccc3F)n2)cc1Cl	TAAR1 agonist 57 | TAAR1 ag confirm inactive | Ga16 nonsel ag inactive | TAAR1 desensitize inactive | Ga16 nonsel ant inactive
COc1ccccc1CCNC(=O)C(=O)NCC1OCCN1S(=O)(=O)c1ccccc1 (centres undefined)	TAAR1 agonist 47 | TAAR1 ag confirm 69 | Ga16 nonsel ag inactive | TAAR1 desensitize inactive | Ga16 nonsel ant inactive
Nc1nonc1-n1nnc(C(=O)N/N=C/c2cccc(Cl)c2)c1-c1ccc2c(c1)OCO2	none
CCn1c(=O)n(CC)c2cc(S(=O)(=O)NCCOc3ccccc3)c(C)cc21	none
O=C(c1cc(COc2c(F)cccc2F)on1)N1CCCCCC1	none
CN1CCC(=C(c2ccccc2)c2ccc(Br)cc2)CC1	TAAR1 agonist 54 (no result: GPR7 antagonist) | TAAR1 ag confirm 63 | Ga16 nonsel ag 34 | TAAR1 desensitize inactive | Ga16 nonsel ant inactive
COc1ccc(NC(=O)COC(=O)c2cc(C)oc2C)c([N+](=O)[O-])c1	TAAR1 agonist 62, TAAR1 antag 58 (no result: GPR7 antagonist) | TAAR1 ag confirm inactive | Ga16 nonsel ag inactive | TAAR1 desensitize inactive | Ga16 nonsel ant inactive
O=C(O)c1ccc(/C=C2\SC(=S)N(NC(=O)c3ccccc3[N+](=O)[O-])C2=O)cc1	none (no result: OX1R antag-1, OX1R antag-2, CHO parental Ca)
COc1ccccc1-c1oc2ccccc2c1C#CC1(O)CCCCC1	none (no result: GPR7 antagonist)
Cc1ccc(Cl)c2sc(NC(=O)C3=COCCO3)nc12	TAAR1 agonist 61 | TAAR1 ag confirm inactive | Ga16 nonsel ag 20 | TAAR1 desensitize inactive | Ga16 nonsel ant inactive
Cc1ccc(Nc2nc(N)c3ccccc3n2)cc1Cl	TAAR1 agonist 50 | TAAR1 ag confirm 83 | Ga16 nonsel ag 24 | TAAR1 desensitize 75 | Ga16 nonsel ant inactive
O=C(OCCN1C(=O)c2cccc3c(N4CCOCC4)ccc(c23)C1=O)c1cc(Cl)cc(Cl)c1	none (no result: OX1R antag-1, OX1R antag-2, TAAR1 agonist, CHO parental Ca, TAAR1 antag)
CCN(CC)c1ccc(NC(=O)Nc2ccc(C(C)=O)cc2)cc1	none
Cc1ccc(-c2csc(NC(=O)/C=C/c3cccs3)n2)cc1C	none
NC(Cc1ccc(F)cc1)c1csc(NC(=O)NC(c2ccccc2)c2ccccc2)n1 (centres undefined)	TAAR1 agonist 56, TAAR1 antag 68 (no result: OX1R antag-1, OX1R antag-2, GPR7 antagonist, CHO parental Ca) | TAAR1 ag confirm inactive | Ga16 nonsel ag 23 | TAAR1 desensitize inactive | Ga16 nonsel ant 45
CN1CCN(C(=O)c2ccc(Cl)c(S(=O)(=O)N3CCCCC3)c2)CC1	none
CSC1=C(C#N)C(c2ccccc2C)C(C#N)=C(N)N1 (centres undefined)	none
O=C(O)C1=C(C(=O)N2CCN(C(=O)c3ccco3)CC2)CCCC1	TAAR1 agonist 43 | TAAR1 ag confirm 52 | Ga16 nonsel ag inactive | TAAR1 desensitize inactive | Ga16 nonsel ant inactive
C=CC[C@@H](CC(=O)N(CCO)Cc1ccccc1)C(=O)NC[C@H](OC(=O)[C@@H](CC=C)CC(=O)OC(C)(C)C)c1ccccc1	TAAR1 agonist 63, TAAR1 antag 71 (no result: GPR7 antagonist) | TAAR1 ag confirm 69 | Ga16 nonsel ag 21 | TAAR1 desensitize 63 | Ga16 nonsel ant 30
CC(=O)c1sc2nc(-c3cccs3)cc(C(F)(F)F)c2c1N	OX1R antag-2 42, TAAR1 agonist 72, TAAR1 antag 64 | TAAR1 ag confirm 65 | Ga16 nonsel ag 84 | TAAR1 desensitize 64 | Ga16 nonsel ant 70
O=C(COc1ccc(S(=O)(=O)Nc2ccc(Cl)cc2)cc1)N1CCOCC1	TAAR1 agonist 57 | TAAR1 ag confirm 56 | Ga16 nonsel ag 31 | TAAR1 desensitize inactive | Ga16 nonsel ant inactive
CC(C)C[C@H](NC(=O)c1nc[nH]c1C(=O)NCC(=O)OC(C)(C)C)C(=O)OCc1ccccc1	none (no result: GPR7 antagonist)
COc1ccc(Cl)cc1C(=O)CSc1nc(N)cc(N)n1	none
CC(C)C(=O)Nc1nnc(S(=O)(=O)N2c3ccccc3CC2C)s1 (centres undefined)	none
CCN(CC)c1ccc(/C=C2/C(=O)c3ccc(C(=O)O)cc3C2=O)cc1	OX1R antag-2 83, TAAR1 agonist 265, TAAR1 antag 103 | TAAR1 ag confirm 214 | Ga16 nonsel ag 199 | TAAR1 desensitize 105 | Ga16 nonsel ant 98
CCOc1ccc(CN2CCN(C3CCC3)CC2CCO)cc1 (centres undefined)	none
COc1cc(OC)nc(Nc2nc(C(N)Cc3ccc(F)cc3)cs2)n1 (centres undefined)	TAAR1 agonist 56 (no result: OX1R antag-1, OX1R antag-2, GPR7 antagonist, CHO parental Ca) | TAAR1 ag confirm 63 | Ga16 nonsel ag 38 | TAAR1 desensitize inactive | Ga16 nonsel ant 34
COc1ccc(CC(N)c2csc(NC(=O)c3cc(C(C)(C)C)oc3C)n2)cc1 (centres undefined)	TAAR1 agonist 48 (no result: OX1R antag-1, OX1R antag-2, GPR7 antagonist, CHO parental Ca) | TAAR1 ag confirm inactive | Ga16 nonsel ag 30 | TAAR1 desensitize inactive | Ga16 nonsel ant 51
COc1ccc(S(=O)(=O)n2c(N)nc3ccccc32)cc1	none (no result: OX1R antag-1, OX1R antag-2, GPR7 antagonist, CHO parental Ca)
O=C(Nc1ccc(Cn2ccnc2)cc1)c1cccc(C(F)(F)F)c1	TAAR1 agonist 42 (no result: OX1R antag-1, OX1R antag-2, CHO parental Ca) | TAAR1 ag confirm 57 | Ga16 nonsel ag inactive | TAAR1 desensitize inactive | Ga16 nonsel ant inactive
CCOC(=O)c1c(-c2cccs2)csc1NC(=O)CN1CCOCC1	TAAR1 agonist 44 | TAAR1 ag confirm inactive | Ga16 nonsel ag 38 | TAAR1 desensitize inactive | Ga16 nonsel ant 35
COc1ccccc1CNS(=O)(=O)c1cccc2nsnc12	none
CCOc1ccccc1NC(=O)Cc1c(F)cccc1Cl	none
O=C(NC(=S)NNC(=O)c1ccco1)c1ccccc1	none
Cc1ccc(N(C)c2nc(N)nc(N)c2N=O)cc1	TAAR1 agonist 59 (no result: OX1R antag-1, OX1R antag-2, GPR7 antagonist, CHO parental Ca) | TAAR1 ag confirm 53 | Ga16 nonsel ag 65 | TAAR1 desensitize inactive | Ga16 nonsel ant 37
O=C(NCCc1cccs1)C1CC(c2cccc(F)c2)=NO1 (centres undefined)	TAAR1 agonist 59, TAAR1 antag 85 (no result: GPR7 antagonist) | TAAR1 ag confirm 73 | Ga16 nonsel ag inactive | TAAR1 desensitize 94 | Ga16 nonsel ant inactive
COc1ccccc1N(CC(=O)Nc1cccnc1)S(=O)(=O)c1ccccc1	none
